The values that follow come from ChEMBL document CHEMBL5380783, “N-Substituted l-Iminosugars for the Treatment of Sanfilippo Type B Syndrome” (J Med Chem, 2023).

One data set concerns HaCaT. The experiment in a line: Antiproliferative activity against human HaCaT cells upto 100 uM. It is filed as toxicity, cell-based.
For data set [1], the system named is Fibroblast. The experiment in a line: Effect on heparan sulfate changes in human fibroblast cells at 20 uM incubated for 48 hrs by indirect immunofluorescence staining analysis. Format: functional, cell-based. The essentials:
(§1)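 HDFa, MPS IIIA, MPS IIIB and MPS I patient fibroblasts in DMEM, 10% FBS, grown 48 h on coverslips with 20 μM compound. Double immunostained for HS (10E4) and Lamp1 with DAPI, confocal imaging. Mean fluorescence intensity expressed relative to untreated cells (d-enantiomers: percent positive cells), 50 random cells from three experiments.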

For data set [2], the system named is IB3-1. The experiment in a line: Antiproliferative activity against human IB3-1 cells upto 100 uM. The note with it: ib3-1, 100 µM. It is filed as toxicity, cell-based.
Data set [3] is described as follows: Antiproliferative activity against human CuFi cells upto 100 uM. Format: toxicity, cell-based.
For data set [4], the system named is SK-N-BE(2). Nature of the data set: Inhibition of lysosomal defects in NAGLU-silenced human SK-NBE cell clones assessed as dispersion of lysosomes all over the cytoplasm at 20 uM incubated for 48 hrs by LAMP1 staining based indirect immunofluorescence assay. Format: functional. In outline: (§2)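 Control and NAGLU-silenced SK-NBE clones grown on coverslips with 20 μM compound for 48 h. Fixed in 3.7% formaldehyde, permeabilized with saponin/BSA buffer, stained with anti-Lamp1 or anti-HS 10E4 for 1 h, then Alexa secondaries. Confocal imaging with 63× objective. Scored as percent cells with enlarged Lamp1 structures or membrane HS, plus mean fluorescence intensity, over 50 random cells from three experiments.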

The test system of data set [5] is Fibroblast. The experiment in a line: Upregulation of NAGLU protein expression in Sanfilippo-B patient derived human fibroblast cells at 20 uM incubated for 24 hrs by western blot analysis. It is filed as functional, cell-based. The essentials: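 Sanfilippo B patient fibroblasts in DMEM, 10% FBS, treated 24 h with 20 μM compound. Lysates (50 μg per lane) blotted with anti-NAGLU antibody and HRP secondary with ECL detection; blots re-probed for β-actin as loading control.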

The subject of data set [6] is Fibroblast. The experiment in a line: Inhibition of lysosomal defects in MPS-1 patient derived human fibroblast cells assessed as reduction in accumulation of enlarged LAMP1-positive lysosomal structures within the cytoplasm at 20 uM incubated for 48 hrs by LAMP1 staining based indirect immunofluorescence assay. It is filed as functional, cell-based. The essentials:
as §1

The subject of data set [7] is SK-N-BE(2). Nature of the data set: Inhibition of heparan sulfate accumulation on cell membrane in NAGLU-silenced human SK-NBE cells clone at 20 uM incubated for 48 hrs by indirect immunofluorescence staining analysis. It is filed as functional, cell-based. In outline:
as §2

For data set [8], the system named is HeLa. Nature of the data set: Inhibition of heparan sulfate accumulation on cell membrane in human HeLa cells at 20 uM incubated for 48 hrs by indirect immunofluorescence staining analysis. It is filed as functional, cell-based. In outline: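 HeLa cells grown 48 h with compound, then immunostained with anti-HS antibody 10E4 to gauge membrane HS.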
For data set [9], the system named is HeLa. The experiment in a line: Downregulation of EXT1 protein expression in human HeLa cells at 20 uM incubated for 24 hrs by western blot analysis. Format: functional, cell-based.
The subject of data set [10] is HeLa. The experiment in a line: Cytotoxicity against human HeLa cells assessed as reduction in cell viability at 20 uM incubated for 48 hrs by trypan blue exclusion method. It is filed as functional, cell-based. The essentials: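 HeLa cells seeded at 100,000 per well and grown overnight in complete RPMI. Exposed to 20 μM compound in the same medium for 48 h at 37 °C; untreated mock as control. Cells trypsinized, live cells counted by trypan blue exclusion on an automated counter. Means of three independent experiments, each in triplicate, with s.e.m.; Student's t-test, p < 0.05.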

In data set [11] the test system is SK-N-BE(2). Nature of the data set: Effect on lysosome size and distribution in human SK-NBE cell clone assessed as at 20 uM incubated for 48 hrs by LAMP1 staining based indirect immunofluorescence assay. It is filed as functional. The essentials:
as §2

Data set [12] concerns HeLa. Nature of the data set: Upregulation of NAGLU protein expression in human HeLa cells at 20 uM incubated for 24 hrs by western blot analysis. It is filed as functional, cell-based.
The subject of data set [13] is IB3-1. The experiment in a line: Cytotoxicity against human IB3-1 cells assessed as induction of apoptosis upto 100 uM. It is filed as toxicity, cell-based. The note with it: ib3-1, 100 µM.
Data set [14] concerns SK-N-BE(2). Nature of the data set: Effect on heparan sulfate changes in human SK-NBE cell membrane at 20 uM incubated for 48 hrs by indirect immunofluorescence staining analysis. It is filed as functional, cell-based. In outline:
as §2

Data set [15] has as its system Fibroblast. Nature of the data set: Inhibition of lysosomal defects in Sanfilippo-B patient derived human fibroblast cells assessed as reduction in more concentrated lysosomal distribution in the perinuclear region of the cytoplasm at 20 uM incubated for 48 hrs by LAMP1 staining based indirect immunofluorescence assay. It is filed as functional, cell-based. In outline: as §1

Data set [16] has as its system Fibroblast. The experiment in a line: Inhibition of lysosomal defects in Sanfilippo-A patient derived human fibroblast cells assessed as reduction in accumulation of enlarged LAMP1-positive lysosomal structures within the cytoplasm at 20 uM incubated for 48 hrs by LAMP1 staining based indirect immunofluorescence assay. It is filed as functional, cell-based. In outline:
as §1

In data set [17] the test system is Fibroblast. Nature of the data set: Inhibition of heparan sulfate accumulation on cell membrane in MPS-1 patient derived human fibroblast cells at 40 uM incubated for 48 hrs by indirect immunofluorescence staining analysis. It is filed as functional, cell-based. In outline: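 MPS I patient fibroblasts grown on coverslips with 40 μM compound for 48 h. Immunostained for HS (10E4) and Lamp1 with DAPI, imaged by confocal microscopy. Mean fluorescence intensity expressed relative to untreated cells, 50 random cells from three independent experiments.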

The subject of data set [18] is SK-N-BE(2). The experiment in a line: Inhibition of amyloid beta (1 to 42) accumulation in cytoplasm of NAGLU-silenced human SK-NBE cell clones at 20 uM incubated for 48 hrs by indirect immunofluorescence staining based analysis. Format: functional. In outline:
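NAGLU-silenced SK-NBE clone on coverslips, exposed to 20 μM compound for 48 h. Cells fixed in formaldehyde, permeabilized with saponin, stained with anti-Aβ1-42 antibody and fluorescent secondary, imaged by confocal microscopy. Cells bearing Aβ1-42-positive structures counted among 50 random cells from three independent experiments; untreated clone as comparator.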

In data set [19] the test system is Fibroblast. Nature of the data set: Inhibition of heparan sulfate accumulation on cell membrane in Sanfilippo-A patient derived human fibroblast cells at 20 uM incubated for 48 hrs by indirect immunofluorescence staining analysis. Format: functional, cell-based. In outline:
as §1

Data set [20] relates to Alpha-N-acetylglucosaminidase (Homo sapiens), P54802 [UNDEFINED MUTATION]. The experiment in a line: Stabilization of mutated NAGLU in Sanfilippo-B patient derived human fibroblast cells assessed as increase in NAGLU activity using 4-methylumbelliferyl-N-acetyl-alpha-D-glucosaminide as substrate at 20 uM cells pretreated for 2 hrs with substrate followed by compound addition by fluorescence based analysis relative to control. It is filed as cell-based. The essentials:
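Pellets of 5 × 10^5 MPS IIIB or HDFa fibroblasts lysed by 10 freeze–thaw cycles and clarified at 4 °C; protein by Lowry. Lysate incubated 2 h with 2 mM 4-methylumbelliferyl-N-acetyl-α-D-glucosaminide stock in 0.2 M Na-acetate pH 4.5, compound added at 20 μM. Activity normalized to protein, expressed as nmol substrate hydrolysed per h per mg.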

The source made the active and inactive calls. No cut-off for these calls is given here.

Alpha-N-acetylglucosaminidase (Homo sapiens), P54802 [UNDEFINED MUTATION], sequence (P54802 whole entry, looked up, change not shown): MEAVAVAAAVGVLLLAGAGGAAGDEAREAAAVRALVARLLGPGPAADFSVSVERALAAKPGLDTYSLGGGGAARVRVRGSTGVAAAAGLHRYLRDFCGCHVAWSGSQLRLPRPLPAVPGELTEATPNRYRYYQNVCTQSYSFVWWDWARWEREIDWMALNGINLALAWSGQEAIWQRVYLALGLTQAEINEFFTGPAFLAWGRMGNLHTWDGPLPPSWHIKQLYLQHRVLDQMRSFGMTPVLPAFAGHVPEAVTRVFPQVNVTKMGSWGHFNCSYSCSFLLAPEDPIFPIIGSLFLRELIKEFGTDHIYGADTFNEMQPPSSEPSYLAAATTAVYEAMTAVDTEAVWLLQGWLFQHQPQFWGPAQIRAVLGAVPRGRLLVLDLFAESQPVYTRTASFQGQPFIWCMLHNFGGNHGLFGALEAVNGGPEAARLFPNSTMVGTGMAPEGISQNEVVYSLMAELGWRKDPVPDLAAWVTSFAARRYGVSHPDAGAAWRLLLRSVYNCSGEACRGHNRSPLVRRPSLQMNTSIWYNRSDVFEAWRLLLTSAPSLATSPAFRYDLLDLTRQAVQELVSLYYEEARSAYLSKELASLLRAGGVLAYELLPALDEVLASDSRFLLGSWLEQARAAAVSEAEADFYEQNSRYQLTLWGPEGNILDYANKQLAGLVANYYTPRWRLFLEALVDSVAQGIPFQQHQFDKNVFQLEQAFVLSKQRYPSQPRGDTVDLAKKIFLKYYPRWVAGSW

On to `Cl.OC[C@H]1[C@H](O)[C@@H](O)[C@H](O)CN1CCCCCOCC12CC3CC(CC(C3)C1)C2`, for which the Activity result (with HaCaT; in the data set with IB3-1 [2]; in data set [3]; with IB3-1 [13]) was “Non-Toxic” in each case. Besides, the outcome in the data set on Fibroblast [1], in the data set with SK-N-BE(2) [11] and in the data set on SK-N-BE(2) [14] was inactive. Besides, the inhibition entry in the data set with SK-N-BE(2) [4], in the data set on SK-N-BE(2) [7], in the data set on HeLa [8], in the data set on Fibroblast [15], with Fibroblast [16] and in the data set with Fibroblast [17] was “Active” each time. Besides, the inhibition result with SK-N-BE(2) [18] and in the data set on Fibroblast [19] was “Active” each time. Further, the outcome in the data set with Fibroblast [5], in the data set on HeLa [10] and with HeLa [12] was Active. Further, the inhibition result with Fibroblast [6] and with HeLa [9] was “inactive” in each case.

On to `CCCCN1C[C@@H](O)[C@H](O)[C@@H](O)[C@@H]1CO.Cl`, for which the Activity result (in the data set on HaCaT; with IB3-1 [2]; in [3]; in the data set on IB3-1 [13]) was “Non-Toxic” each time. Also, the result with Fibroblast [1], with SK-N-BE(2) [11] and in the data set on SK-N-BE(2) [14] was inactive. Further, the inhibition result in the data set with SK-N-BE(2) [4], with SK-N-BE(2) [7], in the data set on HeLa [8], with HeLa [9], in the data set on Fibroblast [15] and with Fibroblast [16] was “Active” each time. Also, the inhibition entry in the data set with Fibroblast [17], with SK-N-BE(2) [18] and in the data set on Fibroblast [19] was “Active” throughout. In addition, the fold change (FC) in data set [20] turned out to be 20. Also, the outcome with Fibroblast [5], with HeLa [10] and in the data set with HeLa [12] was Active. Further, the inhibition result with Fibroblast [6] is “inactive”.

As for `COCCCCCCCCCN1C[C@@H](O)[C@H](O)[C@@H](O)[C@@H]1CO.Cl`, the Activity result (in the data set on HaCaT; in the data set with IB3-1 [2]; in data set [3]; in the data set with IB3-1 [13]) was “Non-Toxic” throughout. Moreover, the outcome in the data set on Fibroblast [1], with SK-N-BE(2) [11] and in the data set on SK-N-BE(2) [14] was inactive. Also, the inhibition result in the data set on SK-N-BE(2) [4], with SK-N-BE(2) [7], in the data set on HeLa [8], with Fibroblast [15], in the data set with Fibroblast [16] and with Fibroblast [17] was “Active” in each case. The inhibition result in the data set on SK-N-BE(2) [18] and with Fibroblast [19] was “Active” in each case. In addition, the result in the data set on Fibroblast [5], in the data set with HeLa [10] and in the data set with HeLa [12] was Active. For the same compound, the inhibition result in the data set on Fibroblast [6] and in the data set on HeLa [9] was “inactive” each time.

Take `Cl.OC[C@@H]1NC[C@@H](O)[C@H](O)[C@H]1O`: the Activity result (in the data set on HaCaT; in the data set with IB3-1 [2]; in data set [3]; in the data set on IB3-1 [13]) was “Non-Toxic” in each case. Further, the result in the data set with Fibroblast [1], in the data set with SK-N-BE(2) [11] and with SK-N-BE(2) [14] was inactive. Moreover, the inhibition result in the data set on SK-N-BE(2) [4], in the data set on SK-N-BE(2) [7], in the data set on HeLa [8], in the data set on HeLa [9], in the data set on Fibroblast [15] and with Fibroblast [16] was “Active” in each case. The inhibition entry with Fibroblast [17], in the data set on SK-N-BE(2) [18] and in the data set with Fibroblast [19] was “Active” in each case. Moreover, the outcome in the data set on Fibroblast [5], in the data set on HeLa [10] and in the data set on HeLa [12] was Active. For the same compound, the inhibition entry in the data set with Fibroblast [6] is “inactive”.
